How the values were obtained:
HT-29 = assay: Drug uptake in human HT-29 cells in presence of amino acid transport system A inhibitor MeAIB; type: ADME, cell-based
Procedure, shortened: (§1)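 Cells were prepared as for the uptake assay and preincubated at 37 °C with inhibitor at 12.5 mmol/L in PBS; controls received PBS. 0.37 MBq [18F]tracer was added and incubated 30 min at 37 °C. Cells were washed cold, lysed and γ-counted. Uptake is given as % of the control group, n = 3.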

Bone [1] = assay: Biodistribution in bone of BALB/c nude mouse xenografted with human A375 cells at 0.8 to 1 MBq, iv after 30 mins by gamma-counter; type: ADME, organism-based, Bone element, A-375; conditions: in vivo, 0.5 h
Procedure, shortened: (§2)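 Female Balb/c nude mice with s.c. A375 flank tumors, studied 26 days after tumor induction. Tracer 0.8-1 MBq in 100 μL saline given i.v. Groups of n = 5 killed at 15, 30, 60 and 120 min. Organs weighed and counted in a γ-counter against dilutions of the injected dose. Values are % ID/g wet tissue, mean ± SD.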

Brain [2] = assay: Biodistribution in brain of BALB/c nude mouse xenografted with human A375 cells at 0.8 to 1 MBq, iv after 120 mins by gamma-counter; type: ADME, organism-based, A-375; conditions: in vivo, 2 h; procedure, shortened: as §2
Urinary bladder = assay: Biodistribution in bladder of BALB/c nude mouse xenografted with human A375 cells after 60 mins by PET/CT imaging; type: ADME, organism-based, A-375; conditions: in vivo, 1 h
Procedure, shortened: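 Female Balb/c nude mice with A375 tumors (1×10^6 cells in Ca/Mg-free PBS injected s.c. in left flank at 6 weeks old). Mice under isoflurane in oxygen. 10 min CT scan, then 18-20 MBq tracer in 100 μL saline given i.v. with a 2 h PET acquisition. Coronal images at 60 min postinjection; n = 3.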

[3] = Metabolic stability in human A375 cells xenografted in BALB/c nude mouse assessed as radioactivity after 0.25 to 2 hrs by HPLC analysis; type: ADME, cell-based, A-375; conditions: in vivo
Procedure, shortened: (§3)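 A375-tumored Balb/c nude mice received 18-20 MBq tracer iv. Plasma and urine were spiked with unlabeled FPHCys and KF and injected directly; tissues were sonicated in saline with carrier and centrifuged at 6000g. Radio-HPLC on C18 with methanol/phosphate buffer pH 6 gave intact fraction as authentic peak over total activity, at 0.25, 1 and 2 h.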

Kidney [4] = assay: Biodistribution in kidney of BALB/c nude mouse xenografted with human A375 cells at 0.8 to 1 MBq, iv after 120 mins by gamma-counter; type: ADME, organism-based, A-375; conditions: in vivo, 2 h; procedure, shortened: as §2
Lung [5] = assay: Biodistribution in lungs of BALB/c nude mouse xenografted with human A375 cells at 0.8 to 1 MBq, iv after 120 mins by gamma-counter; type: ADME, organism-based, A-375; conditions: in vivo, 2 h; procedure, shortened: as §2
Pancreas [6] = assay: Biodistribution in pancreas of BALB/c nude mouse xenografted with human A375 cells at 0.8 to 1 MBq, iv after 60 mins by gamma-counter; type: ADME, organism-based, A-375; conditions: in vivo, 1 h; procedure, shortened: as §2
Muscle tissue [7] = assay: Biodistribution in muscle of BALB/c nude mouse xenografted with human A375 cells at 0.8 to 1 MBq, iv after 30 mins by gamma-counter; type: ADME, organism-based, A-375; conditions: in vivo, 0.5 h; procedure, shortened: as §2
Blood [8] = assay: Biodistribution in blood of BALB/c nude mouse xenografted with human A375 cells at 0.8 to 1 MBq, iv after 15 mins by gamma-counter; type: ADME, organism-based, A-375; conditions: in vivo, 0.25 h; procedure, shortened: as §2
Brain [9] = assay: Biodistribution in brain of BALB/c nude mouse xenografted with human A375 cells at 0.8 to 1 MBq, iv after 15 mins by gamma-counter; type: ADME, organism-based, A-375; conditions: in vivo, 0.25 h; procedure, shortened: as §2
Muscle tissue [10] = assay: Biodistribution in muscle of BALB/c nude mouse xenografted with human A375 cells at 0.8 to 1 MBq, iv after 120 mins by gamma-counter; type: ADME, organism-based, A-375; conditions: in vivo, 2 h; procedure, shortened: as §2
Brain [11] = assay: Metabolic stability in brain of BALB/c nude mouse xenografted with human A375 cells assessed as radioactivity after 0.25 to 1 hrs by HPLC analysis; type: ADME, tissue-based, A-375; conditions: in vivo; procedure, shortened: as §3
Lung [12] = assay: Biodistribution in lungs of BALB/c nude mouse xenografted with human A375 cells at 0.8 to 1 MBq, iv after 60 mins by gamma-counter; type: ADME, organism-based, A-375; conditions: in vivo, 1 h; procedure, shortened: as §2
A-375 [13] = assay: Cellular uptake in human A375 cells after 2 mins by gamma-counter; type: ADME, cell-based; conditions: a-375, 2 min
Procedure, shortened: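 A375 cells grown in RPMI-1640 with 10% FBS and 2 mM L-glutamine; 2.5×10^5 seeded per well overnight, counts done in triplicate. After a warm PBS wash, cells got 0.37 MBq tracer in 500 μL PBS at 37 °C. Stopped with ice-cold PBS wash, lysed in 0.2 N NaOH, counted in a γ-counter. Decay-corrected % applied dose per 10^5 cells, mean ± SD, n = 3.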

Lung [14] = assay: Biodistribution in lungs of BALB/c nude mouse xenografted with human A375 cells at 0.8 to 1 MBq, iv after 30 mins by gamma-counter; type: ADME, organism-based, A-375; conditions: in vivo, 0.5 h; procedure, shortened: as §2
Kidney [15] = assay: Biodistribution in kidney of BALB/c nude mouse xenografted with human A375 cells at 0.8 to 1 MBq, iv after 60 mins by gamma-counter; type: ADME, organism-based, A-375; conditions: in vivo, 1 h; procedure, shortened: as §2
Blood [16] = assay: Biodistribution in blood of BALB/c nude mouse xenografted with human A375 cells at 0.8 to 1 MBq, iv after 60 mins by gamma-counter; type: ADME, organism-based, A-375; conditions: in vivo, 1 h; procedure, shortened: as §2
Spleen = assay: Biodistribution in spleen of BALB/c nude mouse xenografted with human A375 cells at 0.8 to 1 MBq, iv after 60 mins by gamma-counter; type: ADME, organism-based, A-375; conditions: in vivo, 1 h; procedure, shortened: as §2
Brain [17] = assay: Metabolic stability in brain of BALB/c nude mouse xenografted with human A375 cells assessed as radioactivity after 1 hrs by HPLC analysis; type: ADME, tissue-based, A-375; conditions: in vivo; procedure, shortened: as §3
Blood [18] = assay: Biodistribution in blood of BALB/c nude mouse xenografted with human A375 cells at 0.8 to 1 MBq, iv after 30 mins by gamma-counter; type: ADME, organism-based, A-375; conditions: in vivo, 0.5 h; procedure, shortened: as §2
Pancreas [19] = assay: Drug level in pancreas extract of BALB/c nude mouse xenografted with human A375 cells assessed as radioactivity in protein fraction after 0.25 to 2 hrs; type: ADME, tissue-based, A-375; conditions: in vivo
Procedure, shortened: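 Female Balb/c nude mice bore subcutaneous A375 flank tumors and received 18-20 MBq tracer iv. Plasma or tissue was sonicated in 10% TCA with unlabeled FPHCys and KF, then centrifuged at 6000g; the pellet was re-extracted twice. Protein-bound fraction is pellet versus supernatant radioactivity, sampled at 0.25, 1 and 2 h.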

[20] = Metabolic stability in human A375 cells xenografted in BALB/c nude mouse assessed as radioactivity after 2 by HPLC analysis; type: ADME, cell-based, A-375; conditions: in vivo; procedure, shortened: as §3
Pancreas [21] = assay: Biodistribution in pancreas of BALB/c nude mouse xenografted with human A375 cells at 0.8 to 1 MBq, iv after 15 mins by gamma-counter; type: ADME, organism-based, A-375; conditions: in vivo, 0.25 h; procedure, shortened: as §2
Bone [22] = assay: Biodistribution in bone of BALB/c nude mouse xenografted with human A375 cells at 0.8 to 1 MBq, iv after 120 mins by gamma-counter; type: ADME, organism-based, Bone element, A-375; conditions: in vivo, 2 h; procedure, shortened: as §2
Heart = assay: Biodistribution in heart of BALB/c nude mouse xenografted with human A375 cells at 0.8 to 1 MBq, iv after 120 mins by gamma-counter; type: ADME, organism-based, A-375; conditions: in vivo, 2 h; procedure, shortened: as §2
A-375 [23] = assay: Drug uptake in human A375 cells in presence of amino acid transport system L inhibitor BCH; type: ADME, cell-based; procedure, shortened: as §1

Row | Structure (SMILES) | Drug uptake (HT-29) | Drug uptake (Bone [1]) [% ID/g] | Drug uptake (Brain [2]) [% ID/g] | Drug uptake (Urinary bladder) | Stability [3] [%] | Drug uptake (Kidney [4]) [% ID/g] | Drug uptake (Lung [5]) [% ID/g] | Drug uptake (Pancreas [6]) [% ID/g] | Drug uptake (Muscle tissue [7]) [% ID/g] | Drug uptake (Blood [8]) [% ID/g] | Drug uptake (Brain [9]) [% ID/g] | Drug uptake (Muscle tissue [10]) [% ID/g] | Stability (Brain [11]) [%] | Drug uptake (Lung [12]) [% ID/g] | Drug uptake (Lung [14]) [% ID/g] | Drug uptake (Kidney [15]) [% ID/g] | Drug uptake (Blood [16]) [% ID/g] | Drug uptake (Spleen) [% ID/g] | Stability (Brain [17]) [%] | Drug uptake (Blood [18]) [% ID/g] | other results
1 | Cl.N[C@@H](CCSCCC[18F])C(=O)O | Active | 3.5 | 2.57 | Active | 82 | 3.92 | 1.63 | 6.97 | 4.2 | 5.17 | 3.13 | 1.52 | 85 | 2.62 | 5.07 | 5.96 | 2.32 | 2.11 | 90 | 4.44 | Drug uptake (A-375 [13]): > 50%; Drug uptake (Pancreas [19]): 1%; Stability [20]: 78%; Drug uptake (Pancreas [21]): 14.3 % ID/g; Drug uptake (Bone [22]): 1.69 % ID/g; Drug uptake (Heart): 1.37 % ID/g
2 | Cl.N[C@H](CCSCCC[18F])C(=O)O | Active | 2.29 | 0.25 | Active | 82 | 1.04 | 0.85 | 4.79 | 1.97 | 3.51 | 1.53 | 0.63 | 85 | 1.55 | 2.84 | 2.75 | 0.89 | 0.95 | 90 | 2.51 | Drug uptake (A-375 [23]): Not Active; Drug uptake (Pancreas [19]): 1%; Drug uptake (Pancreas [21]): 37.1 % ID/g; Drug uptake (Bone [22]): 1.05 % ID/g; Drug uptake (Heart): 0.4 % ID/g

— ChEMBL document CHEMBL1687936, “Radiosynthesis and biological evaluation of L- and D-S-(3-[18F]fluoropropyl)homocysteine for tumor imaging using positron emission tomography” (J Med Chem, 2011)
